What was measured:
[1] = molecular target: Endothelial PAS domain-containing protein 1 (Homo sapiens, UniProt Q99814); test: Inhibition of HIF-2alpha activity in human 786-O cells by luciferase assay; assay type: cell-based
Method in brief: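 Cells seeded at 5000 per well and allowed to attach overnight, then exposed to test samples or controls the next day. Incubation lasted one day so the HIF-2 signal could drop. Luciferin was then added to the cells and the luciferase signal read.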

[2] = Cytotoxicity against human 786-O cells by XTT assay; assay type: functional, cell-based; conditions: 786-0

Endothelial PAS domain-containing protein 1, sequence (Q99814 whole entry, the tested form may be a part): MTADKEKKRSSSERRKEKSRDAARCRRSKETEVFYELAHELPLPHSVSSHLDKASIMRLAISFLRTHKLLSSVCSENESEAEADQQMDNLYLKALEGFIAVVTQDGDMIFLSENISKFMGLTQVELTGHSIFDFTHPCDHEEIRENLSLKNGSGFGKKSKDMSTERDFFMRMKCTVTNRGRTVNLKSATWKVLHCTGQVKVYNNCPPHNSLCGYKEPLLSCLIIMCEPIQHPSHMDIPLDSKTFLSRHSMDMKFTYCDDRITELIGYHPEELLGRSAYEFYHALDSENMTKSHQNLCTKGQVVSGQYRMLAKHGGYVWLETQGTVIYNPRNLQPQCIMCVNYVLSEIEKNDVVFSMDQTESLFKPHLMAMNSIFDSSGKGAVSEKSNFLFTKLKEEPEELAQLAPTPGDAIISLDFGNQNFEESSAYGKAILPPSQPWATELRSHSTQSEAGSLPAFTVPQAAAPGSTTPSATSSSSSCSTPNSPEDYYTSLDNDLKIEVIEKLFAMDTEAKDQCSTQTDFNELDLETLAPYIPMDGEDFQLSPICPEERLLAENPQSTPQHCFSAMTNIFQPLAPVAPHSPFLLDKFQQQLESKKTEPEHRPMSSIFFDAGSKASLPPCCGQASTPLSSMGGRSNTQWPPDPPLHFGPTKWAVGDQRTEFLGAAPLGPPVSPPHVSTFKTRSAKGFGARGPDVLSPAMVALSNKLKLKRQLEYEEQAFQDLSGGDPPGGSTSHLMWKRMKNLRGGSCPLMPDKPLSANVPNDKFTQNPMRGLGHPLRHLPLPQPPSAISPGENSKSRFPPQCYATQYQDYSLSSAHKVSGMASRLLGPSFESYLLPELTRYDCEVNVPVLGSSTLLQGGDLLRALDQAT

Row | SMILES | EC50 [1] | EC50 ([1]; read-out: EC50) | IC50 [2] | IC50 ([2]; Homo sapiens, read-out: IC50)
1 | C=C(C)/C1=C/C=C(\C)CC[C@@H](O)[C@]2(C)CCC=C(CC1)C(=O)O2 (relative stereo) | Not Active |  | Not Active | 
2 | C=C1C[C@@H](O)/C=C(/C)CC[C@@H]2C([C@@H](OC(C)=O)[C@H](C=C(C)C)OC(C)=O)=CO[C@H](OC(C)=O)[C@@H]12 |  | 6.2 µM |  | 26.3 µM
3 | C=C1CC/C=C(/C)CC[C@@H]2C([C@@H](OC(C)=O)[C@H](C=C(C)C)OC(C)=O)=CO[C@H](OC(C)=O)[C@@H]12 |  | 3.4 µM |  | 5.2 µM
4 | C=C1CC[C@H](OO)C(=C)CC[C@@H]2C([C@@H](OC(C)=O)[C@H](C=C(C)C)OC(C)=O)=CO[C@H](OC(C)=O)[C@@H]12 |  | 11.8 µM |  | 14.2 µM

The next lines start with results.

Row | EC50 [1] | EC50 ([1]; read-out: EC50) | SMILES | IC50 [2] | IC50 ([2]; Homo sapiens, read-out: IC50)
5 |  | 183 µM | CC1=C2CC/C(C)=C/CC[C@]3(C)O[C@@H]3CC/C(C)=C/[C@H]2OC1 |  | 291 µM
6 |  | 108 µM | C=C(C)[C@@H]1CC(=O)/C(C)=C/CC/C(C)=C/CC[C@]2(C)O[C@@H]2C1 |  | 147 µM
7 | Not Active |  | C/C1=C\CC[C@]2(C)O[C@@H]2CC/C(C)=C/C=C(/C(C)(C)O)CC1 | Not Active | 
8 |  | 149 µM | COC(C)(C)/C1=C/C=C(\C)CC[C@H]2O[C@@]2(C)CC/C=C(\C)CC1 (relative stereo) |  | 134 µM
9 | Not Active |  | C/C1=C\C=C(\C(C)C)CCC2=CCC[C@](C)(OC2=O)[C@H](O)CC1 | Not Active | 
